Measurements from the RNAGym collection of RNA variant scans (doi:10.1126/science.aae0568).
This sample holds only a part of the variants without activity.

B1: tRNA (parent)
chain: GUUCCGUUGGCGUAAUGGUAACGCGUCUCCCUCCUAAGGAGAAGACUGCGGGUUCGAGUCCCGUACGGAACG

Variants of: B1
Assay: yeast fitness relative to wild type (ratio to wild type); higher = fitter; tRNA-Arg(CCU), competitive growth, 37 C, YPD
Outline: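 Gene amplicons from the start population and from each of six end populations were read by 100-nucleotide paired-end sequencing. Those end populations came from pooled Saccharomyces cerevisiae strains carrying tRNA-Arg(CCU) gene variants at the native locus, competed in YPD at 37°C for 24 hours. Fitness relative to wild type was worked out from changes in genotype frequencies. Genotypes needed ≥ 100 starting reads, and estimates < 0.5 were set to 0.5.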

First: U3G G17A C30U A57U
Second: C4A A37U
The yeast fitness of the first is lower: ≤ 0.5 for the first, 0.795 for the second.

First: C4A A37G
Second: U3G C31G A43C G52A
The yeast fitness of the first is higher: 0.754 for the first, 0.595 for the second.

Going from C4A C5A C29G G38C A65U to U3G U8C G58A, the yeast fitness rises from ≤ 0.5 to 0.763.

Compared with C4A A15C, C4A A15U is higher in yeast fitness: 0.544 for the first, 0.645 for the second.

Compared with C4A A15G G17A C33U A57U U59C, C4A A57G is higher in yeast fitness: ≤ 0.5 for the first, 0.841 for the second.

Going from C4A A57C to C4A C5U G39C A42C G52C C62U, the yeast fitness falls from 0.57 to ≤ 0.5.

U3G C29A U35G G51A and C4A A14G C49A cannot be ordered by yeast fitness: ≤ 0.5 for the first, ≤ 0.5 for the second.

U3G G25A A45U C62A and U3G C49A G63U G67A cannot be ordered by yeast fitness: ≤ 0.5 for the first, ≤ 0.5 for the second.

Compared with U3G U53A, U3G G6A A14G G38C G41C C62G is lower in yeast fitness: 0.662 for the first, ≤ 0.5 for the second.

First: C4A A20C G68A
Second: U3G C46U G68C
The yeast fitness of the first is lower: ≤ 0.5 for the first, 0.607 for the second.

Compared with C4A C5G U54A C62U, U3G U13A U16A C62U U64A is lower in yeast fitness: 0.536 for the first, ≤ 0.5 for the second.

First: U3G G6C C30U C33G A36C A40U
Second: U3G G17A
The yeast fitness of the first is lower: ≤ 0.5 for the first, 0.665 for the second.

Going from C4A C5U G48C to C4A C5A A43G, the yeast fitness rises from ≤ 0.5 to 0.529.

Compared with U3G G48C G67A, U3G G52C C62A A65C A70U is lower in yeast fitness: 0.683 for the first, ≤ 0.5 for the second.

Going from U3G U13C C33A A42U C55A to C4A C11G U19G A42G, the yeast fitness falls from 0.585 to ≤ 0.5.

Going from C4A A42C C66G G68C to U3G U47C, the yeast fitness rises from ≤ 0.5 to 0.901.

C4A A14U A20C U28G C49U and C4A A15G C33U C62U cannot be ordered by yeast fitness: ≤ 0.5 for the first, ≤ 0.5 for the second.

Going from C4A A20G C34U to U3G U16A A65G, the yeast fitness rises from ≤ 0.5 to 0.664.

U3G G44C U54A and U3G C46A A57U A69U cannot be ordered by yeast fitness: ≤ 0.5 for the first, ≤ 0.5 for the second.

C4A A15U A42G C61U and U3G C27G U35C cannot be ordered by yeast fitness: ≤ 0.5 for the first, ≤ 0.5 for the second.

Compared with C4A A21C C22U G50C G51A A70U, U3G C31U C34U C46G is lower in yeast fitness: 0.559 for the first, ≤ 0.5 for the second.

U3G C55A G58A and C4A A36G C46G A57C cannot be ordered by yeast fitness: ≤ 0.5 for the first, ≤ 0.5 for the second.

C4A C11G A40U A45U and U3G U13C C22A G25C C33U A69C cannot be ordered by yeast fitness: ≤ 0.5 for the first, ≤ 0.5 for the second.

Compared with C4A A40U G52C C60G, C4A A14G A15G G56C is lower in yeast fitness: 0.552 for the first, ≤ 0.5 for the second.

Compared with C4A A69G, C4A A69U is higher in yeast fitness: 0.904 for the first, 0.952 for the second.

Compared with C4A A69C, C4A C5G A37G C46G is lower in yeast fitness: 0.863 for the first, ≤ 0.5 for the second.

C4A C11G U13G G25A and C4A A15G G17A C61G cannot be ordered by yeast fitness: ≤ 0.5 for the first, ≤ 0.5 for the second.

U3G C31A A45C and U3G C27G C49G A70G cannot be ordered by yeast fitness: ≤ 0.5 for the first, ≤ 0.5 for the second.

First: U3G C24A C30U A57C A69U
Second: C4A A21G G68A
The yeast fitness of the first is lower: ≤ 0.5 for the first, 0.7 for the second.

Compared with C4A C5G C66G, C4A C5G C66U is lower in yeast fitness: 0.597 for the first, 0.538 for the second.

U3G G17A C24A C34A C46G and C4A C5G A20G A57U G68U cannot be ordered by yeast fitness: ≤ 0.5 for the first, ≤ 0.5 for the second.

U3G U16G U28C A57U and U3G G18A C30G G41U C49G cannot be ordered by yeast fitness: ≤ 0.5 for the first, ≤ 0.5 for the second.

U3G C33U A37C A65C and C4A A14U A20C U28G U54C cannot be ordered by yeast fitness: ≤ 0.5 for the first, ≤ 0.5 for the second.

C4A A14G G18A G25C and C4A C11A C29G A40G C62G cannot be ordered by yeast fitness: ≤ 0.5 for the first, ≤ 0.5 for the second.

C4A A20C C27U U32C C46U and U3G U47A G68C cannot be ordered by yeast fitness: ≤ 0.5 for the first, ≤ 0.5 for the second.

First: C4A C5A U35C G44A G48C C55G A69U
Second: U3G U13C A14U C29A C55U
The yeast fitness of the first is lower: ≤ 0.5 for the first, 0.611 for the second.

Compared with U3G C30A, U3G C30G is lower in yeast fitness: 0.868 for the first, ≤ 0.5 for the second.

Going from C4A A15C C55U G63C to C4A A21C, the yeast fitness rises from ≤ 0.5 to 0.775.

First: C4A A21G
Second: C4A A15G C33G C60A A70C
The yeast fitness of the first is higher: 0.974 for the first, 0.599 for the second.

U3G U8A G18C G50C and C4A A14U A20C U28G G63U A69C cannot be ordered by yeast fitness: ≤ 0.5 for the first, ≤ 0.5 for the second.

First: C4A C5A C60A
Second: U3G G12C A42U G67C
The yeast fitness of the first is higher: 0.671 for the first, ≤ 0.5 for the second.

C4A C11A G39A G41C C46A G68A and U3G C30G G56A cannot be ordered by yeast fitness: ≤ 0.5 for the first, ≤ 0.5 for the second.
